Experiments:
Leucine--tRNA ligase = target: T1, Leucine--tRNA ligase (Mycobacterium tuberculosis (strain ATCC 25618 / H37Rv), UniProt P9WFV1); experiment: Inhibition of Mycobacterium tuberculosis H37Rv N-terminal 6His-tagged LeuRS expressed in Escherichia coli BL21(DE3) assessed as L-[14C]leucine incorporation in to Escherichia coli tRNA after 20 mins by liquid scintillation counting analysis
T1 sequence (P9WFV1 whole entry): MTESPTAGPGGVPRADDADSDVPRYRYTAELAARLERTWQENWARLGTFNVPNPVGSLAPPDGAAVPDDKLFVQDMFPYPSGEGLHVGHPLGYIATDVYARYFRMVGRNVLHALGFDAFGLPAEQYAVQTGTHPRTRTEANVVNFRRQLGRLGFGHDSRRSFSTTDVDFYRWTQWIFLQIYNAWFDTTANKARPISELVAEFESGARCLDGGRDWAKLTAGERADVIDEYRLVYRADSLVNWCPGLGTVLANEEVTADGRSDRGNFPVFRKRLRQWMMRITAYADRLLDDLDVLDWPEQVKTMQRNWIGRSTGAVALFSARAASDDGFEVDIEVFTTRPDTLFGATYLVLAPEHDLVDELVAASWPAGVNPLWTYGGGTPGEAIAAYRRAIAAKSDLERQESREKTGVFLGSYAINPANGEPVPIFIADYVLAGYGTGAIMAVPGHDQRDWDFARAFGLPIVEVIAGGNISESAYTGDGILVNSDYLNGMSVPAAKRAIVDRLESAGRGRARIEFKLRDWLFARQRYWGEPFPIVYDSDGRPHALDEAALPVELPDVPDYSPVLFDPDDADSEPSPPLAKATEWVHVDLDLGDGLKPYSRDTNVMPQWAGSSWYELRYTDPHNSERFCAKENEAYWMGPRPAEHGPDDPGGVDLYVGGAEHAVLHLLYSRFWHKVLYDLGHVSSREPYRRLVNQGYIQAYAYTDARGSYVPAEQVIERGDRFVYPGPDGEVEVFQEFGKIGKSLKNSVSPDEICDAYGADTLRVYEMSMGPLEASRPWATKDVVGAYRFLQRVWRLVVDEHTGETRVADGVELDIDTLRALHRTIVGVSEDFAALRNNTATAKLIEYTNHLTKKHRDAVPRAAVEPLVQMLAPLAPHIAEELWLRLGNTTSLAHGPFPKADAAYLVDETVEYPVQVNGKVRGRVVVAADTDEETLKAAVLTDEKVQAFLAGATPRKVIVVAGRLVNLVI
Outline: (§1)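 N-terminal His6-tagged LeuRS expressed in E. coli BL21(DE3), codon-optimized. 50 mM HEPES-KOH pH 8.0, 30 mM MgCl2, 30 mM KCl, 13 μM L-[14C]leucine, 15 μM tRNA (E. coli total; brewer's yeast for human cytoplasmic enzyme), 0.02% BSA, 1 mM DTT, 30 °C. Inhibitor preincubated 20 min, started with 4 mM ATP, TCA-quenched after 7 min, filtered, scintillation counted; four-parameter logistic IC50.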

[1] = system: Mycobacterium tuberculosis; experiment: Antimicrobial activity against Mycobacterium tuberculosis H37Rv; assay type: functional
[2] = target: T2, Leucine--tRNA ligase, cytoplasmic (Homo sapiens, UniProt Q9P2J5); experiment: Inhibition of human N-terminal 6His-tagged cytoplasmic LeuRS expressed in Escherichia coli BL21(DE3) assessed as […] after 20 mins by liquid scintillation counting analysis
T2 sequence (Q9P2J5 whole entry): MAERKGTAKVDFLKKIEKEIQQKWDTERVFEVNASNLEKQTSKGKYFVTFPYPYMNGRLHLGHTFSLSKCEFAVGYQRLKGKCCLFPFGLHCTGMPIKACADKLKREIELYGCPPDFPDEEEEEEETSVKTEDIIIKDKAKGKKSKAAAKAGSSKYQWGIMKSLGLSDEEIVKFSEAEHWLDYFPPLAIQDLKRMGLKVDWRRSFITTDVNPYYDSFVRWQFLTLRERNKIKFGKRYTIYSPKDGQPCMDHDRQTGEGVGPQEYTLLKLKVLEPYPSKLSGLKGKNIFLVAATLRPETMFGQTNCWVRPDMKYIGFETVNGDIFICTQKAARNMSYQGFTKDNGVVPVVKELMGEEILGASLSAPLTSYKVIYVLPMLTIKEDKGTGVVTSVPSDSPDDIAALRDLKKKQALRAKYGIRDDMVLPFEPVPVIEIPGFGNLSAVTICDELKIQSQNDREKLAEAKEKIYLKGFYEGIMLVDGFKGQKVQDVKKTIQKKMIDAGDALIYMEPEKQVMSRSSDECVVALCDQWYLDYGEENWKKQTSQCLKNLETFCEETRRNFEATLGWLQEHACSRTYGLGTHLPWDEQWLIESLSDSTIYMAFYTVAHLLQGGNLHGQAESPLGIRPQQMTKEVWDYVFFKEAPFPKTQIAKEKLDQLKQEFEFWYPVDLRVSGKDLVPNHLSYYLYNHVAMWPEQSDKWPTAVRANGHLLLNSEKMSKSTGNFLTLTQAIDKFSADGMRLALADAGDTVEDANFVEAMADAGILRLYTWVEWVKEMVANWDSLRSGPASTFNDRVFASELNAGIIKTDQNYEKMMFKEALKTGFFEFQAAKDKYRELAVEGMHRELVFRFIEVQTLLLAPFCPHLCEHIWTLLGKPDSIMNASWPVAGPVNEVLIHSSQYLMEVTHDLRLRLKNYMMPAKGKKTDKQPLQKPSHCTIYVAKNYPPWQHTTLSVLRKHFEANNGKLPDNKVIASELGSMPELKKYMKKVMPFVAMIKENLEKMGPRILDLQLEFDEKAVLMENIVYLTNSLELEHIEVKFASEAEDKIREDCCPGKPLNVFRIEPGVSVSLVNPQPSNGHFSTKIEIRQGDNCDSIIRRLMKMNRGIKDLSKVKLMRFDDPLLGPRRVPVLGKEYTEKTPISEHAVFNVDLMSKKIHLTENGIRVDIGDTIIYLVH

cytoplasmic LeuRS = experiment: Selectivity index, ratio of EC50 for inhibition of cytoplasmic LeuRS in HepG2 cells assessed as reduction in protein synthesis to MIC for Mycobacterium tuberculosis H37Rv; assay type: toxicity, cell-based; conditions: human, read-out: Selectivity Index
Outline: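 Ratio of HepG2 protein-synthesis EC50 to MIC against M. tuberculosis H37Rv.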

[3] = target: T3, Leucine--tRNA ligase, mitochondrial (Homo sapiens, UniProt Q15031); experiment: Inhibition of human N-terminal 6His-tagged mitochondrial LeuRS expressed in Escherichia coli BL21(DE3) assessed as L-[14C]leucine incorporation in to Escherichia coli tRNA after 20 mins by liquid scintillation counting analysis; outline: as §1
T3 sequence (Q15031 whole entry): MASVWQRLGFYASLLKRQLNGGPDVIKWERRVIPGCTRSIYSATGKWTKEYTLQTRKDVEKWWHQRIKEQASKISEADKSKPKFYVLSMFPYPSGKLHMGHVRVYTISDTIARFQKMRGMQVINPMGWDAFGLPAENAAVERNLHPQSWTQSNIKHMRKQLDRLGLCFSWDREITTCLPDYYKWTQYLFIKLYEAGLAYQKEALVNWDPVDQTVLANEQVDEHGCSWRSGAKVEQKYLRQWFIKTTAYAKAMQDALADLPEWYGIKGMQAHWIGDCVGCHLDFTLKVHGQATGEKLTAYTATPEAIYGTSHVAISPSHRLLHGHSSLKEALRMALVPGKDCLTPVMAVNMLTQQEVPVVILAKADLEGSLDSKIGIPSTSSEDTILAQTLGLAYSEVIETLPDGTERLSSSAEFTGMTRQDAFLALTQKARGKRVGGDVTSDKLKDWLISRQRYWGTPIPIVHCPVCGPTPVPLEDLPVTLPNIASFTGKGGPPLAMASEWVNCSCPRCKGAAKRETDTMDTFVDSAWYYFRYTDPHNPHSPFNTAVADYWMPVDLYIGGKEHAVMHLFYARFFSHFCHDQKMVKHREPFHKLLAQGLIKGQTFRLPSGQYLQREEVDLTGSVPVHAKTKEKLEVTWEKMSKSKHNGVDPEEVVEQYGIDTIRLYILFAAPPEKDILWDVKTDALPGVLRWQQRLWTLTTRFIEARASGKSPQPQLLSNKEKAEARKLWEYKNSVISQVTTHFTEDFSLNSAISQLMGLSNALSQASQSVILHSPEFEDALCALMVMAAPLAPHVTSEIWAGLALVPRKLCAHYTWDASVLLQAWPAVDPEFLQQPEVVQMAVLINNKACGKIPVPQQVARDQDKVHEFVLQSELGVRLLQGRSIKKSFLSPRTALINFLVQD

[4] = target: T2, Leucine--tRNA ligase, cytoplasmic; experiment: Inhibition of cytoplasmic LeuRS in human HepG2 cells assessed as reduction in protein synthesis preincubated for 48 hrs followed by L-[14C]leucine addition measured after 3 hrs by liquid scintillation counting analysis; assay type: cell-based
Outline: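 HepG2 cells in DMEM/10% FCS, 3000 cells/well, exposed to compound dilutions (0.5% DMSO final) for 48 h at 37 °C. Medium then replaced with fresh medium containing 0.5 μCi L-[14C]leucine and the same compound levels for 3 h. Cells trypsinised, precipitated in ice-cold 20% TCA, filtered, washed, scintillation counted; curve-fit EC50; mean of at least duplicates.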

HepG2 = experiment: Cytotoxicity against human HepG2 cells assessed as reduction in cell viability after 48 hrs by CellTiter-Glo assay; assay type: cell-based; conditions: HepG2, 48 h
Outline: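 HepG2 cells seeded at 10 000/well in EMEM with 5% FCS and 2 mM glutamine. After 24 h, ten 1:2 serial compound dilutions (0.5% DMSO final) added in duplicate for 48 h. Read-out by CellTiter-Glo luminescence per table footnote; the method text also describes resazurin fluorescence (ex 515/em 590 nm). Sigmoidal variable-slope fit.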

[5] = Volume of distribution at steady state in CD-1 mouse at 5 mg/kg, iv after 24 hrs by LC-MS/MS analysis; assay type: ADME, organism-based; conditions: in vivo, read-out: Vdss
[6] = Clearance in CD-1 mouse at 5 mg/kg, iv after 24 hrs by LC-MS/MS analysis; assay type: ADME, organism-based; conditions: in vivo
[7] = Half life in CD-1 mouse at 5 mg/kg, iv after 24 hrs by LC-MS/MS analysis; assay type: ADME, organism-based; conditions: in vivo
[8] = AUC (0 to infinity) in CD-1 mouse at 5 mg/kg, iv after 24 hrs by LC-MS/MS analysis; assay type: ADME, organism-based; set-up: dose 5 mg/kg, route intravenous, time infinity; conditions: in vivo
Mus musculus [9] = experiment: Dose normalized AUC (0 to infinity) in CD-1 mouse at 5 mg/kg, iv after 24 hrs by LC-MS/MS analysis; assay type: ADME, organism-based; conditions: in vivo
[10] = Cmax in CD-1 mouse at 5 mg/kg administered via oral gavage after 24 hrs by LC-MS/MS analysis; assay type: ADME, organism-based; set-up: dose 5 mg/kg, route oral; conditions: in vivo
[11] = Tmax in CD-1 mouse at 5 mg/kg administered via oral gavage after 24 hrs by LC-MS/MS analysis; assay type: ADME, organism-based; conditions: in vivo
[12] = AUC (0 to 24 hrs) in CD-1 mouse at 5 mg/kg administered via oral gavage by LC-MS/MS analysis; assay type: ADME, organism-based; set-up: time < 24 hr, dose 5 mg/kg, route oral; conditions: in vivo
Mus musculus [13] = experiment: Dose normalized AUC (0 to 24 hrs) in CD-1 mouse at 5 mg/kg administered via oral gavage by LC-MS/MS analysis; assay type: ADME, organism-based; conditions: in vivo
[14] = Oral bioavailability in CD-1 mouse at 5 mg/kg administered via gavage after 24 hrs by LC-MS/MS analysis; assay type: ADME, organism-based; conditions: in vivo
[15] = system: Mycobacterium tuberculosis; experiment: Antimicrobial activity against Mycobacterium tuberculosis H37Rv infected in C57BL/6J mouse assessed as 2 log reduction in bacterial load in lungs administered qd for 8 consecutive days starting on day 1 post infection measured 24 hrs post last dose; assay type: functional
[16] = system: Mycobacterium tuberculosis; experiment: Antimicrobial activity against Mycobacterium tuberculosis H37Rv infected in C57BL/6J mouse assessed as bacterial load in lungs at 100 mg/kg qd administered for 8 consecutive weeks starting from 6 weeks post infection measured 24 hrs post last dose (reference value: 6.4 +/- 0.3 log10CFU); assay type: functional
Outline: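 C57BL/6J mice infected intratracheally with ~10² CFU M. tuberculosis H37Rv. Dosed QD, 7 days/week, for 8 weeks starting 6 weeks post-infection; killed ≥24 h after last dose. Lung homogenates plated on 7H11/10% OADC for 21 days at 37 °C. n = 3 per dose group, 7 for controls; mean (SD); ANOVA with Dunnett's test versus 14-week untreated.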

Mus musculus [17] = experiment: Dose normalized AUC (0 to infinity) in C57BL/6 mouse at 30 mg/kg, iv administered as single dose measured up to 24 hrs by LC-MS/MS analysis; assay type: ADME, organism-based; conditions: in vivo
[18] = Cmax in C57BL/6 mouse at 30 mg/kg administered as single dose via oral gavage measured up to 24 hrs by LC-MS/MS analysis; assay type: ADME, organism-based; set-up: dose 30 mg/kg, route oral; conditions: in vivo
[19] = Tmax in C57BL/6 mouse at 30 mg/kg administered as single dose via oral gavage measured up to 24 hrs by LC-MS/MS analysis; assay type: ADME, organism-based; conditions: in vivo
Outline: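 C57BL/6 female mice (18−20 g) got one oral gavage dose of 30 mg/kg in 1% methylcellulose. Peripheral whole blood was sampled from 15 min to 24 h postdose, n = 3 mice per time point, and drug concentrations were measured in blood.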

[20] = AUC (0 to 24 hrs) in C57BL/6 mouse at 30 mg/kg administered as single dose via oral gavage by LC-MS/MS analysis; assay type: ADME, organism-based; set-up: time < 24 hr, dose 30 mg/kg, route oral; conditions: in vivo
Mus musculus [21] = experiment: Dose normalized AUC (0 to 24 hrs) in C57BL/6 mouse at 30 mg/kg administered as single dose via oral gavage by LC-MS/MS analysis; assay type: ADME, organism-based; conditions: in vivo
[22] = Volume of distribution at steady state in C57BL/6 mouse at 30 mg/kg, iv administered as single dose measured up to 24 hrs by LC-MS/MS analysis; assay type: ADME, organism-based; conditions: in vivo, read-out: Vdss
Outline: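 C57BL/6 female mice (18−20 g) got one intravenous dose in saline. Whole blood (15 μL) was taken by lateral tail-vein puncture from each of 3 mice at 5, 15 and 30 min and at 1, 2, 4, 8 and 24 h postdose, and drug concentrations were measured in peripheral blood.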

[23] = Oral bioavailability in C57BL/6 mouse at 30 mg/kg administered as single dose via gavage measured up to 24 hrs by LC-MS/MS analysis; assay type: ADME, organism-based; conditions: in vivo
[24] = Clearance in C57BL/6 mouse at 30 mg/kg, iv administered as single dose measured up to 24 hrs by LC-MS/MS analysis; assay type: ADME, organism-based; conditions: in vivo
[25] = Half life in C57BL/6 mouse at 30 mg/kg, iv administered as single dose measured up to 24 hrs by LC-MS/MS analysis; assay type: ADME, organism-based; conditions: in vivo
[26] = AUC (0 to infinity) in C57BL/6 mouse at 30 mg/kg, iv administered as single dose measured up to 24 hrs by LC-MS/MS analysis; assay type: ADME, organism-based; set-up: dose 30 mg/kg, time infinity, route intravenous; conditions: in vivo

## COc1ccc(Br)c2c1B(O)O[C@@H]2CN.Cl
Leucine--tRNA ligase
  IC50: 0.074 µM
[1]
  MIC: 0.1 µM
[2]
  IC50: > 300 µM
Cytoplasmic LeuRS
  selectivity ratio: 970
[3]
  IC50: > 300 µM
[4]
  EC50: 97 µM
HepG2
  EC50: 74.5 µM
[5]
  Vd: 2.5 L/kg
[6]
  clearance: 14.2 mL/min/kg
[7]
  half-life: 2.4 h
[8]
  AUC(0-inf): 5840 ng·h/mL
Mus musculus [9]
  AUC/dose: 1.17 µg·h/mL/mg/kg
[10]
  Cmax: 980 ng/mL
[11]
  Tmax: 0.25 h
[12]
  AUC(0-t) at 24 h: 4210 ng·h/mL
Mus musculus [13]
  AUC/dose: 0.84 µg·h/mL
[14]
  bioavailability: 72%
[15]
  ED99: 3.8 mg/kg

## CC(=O)NC[C@H]1CN(c2ccc(N3CCOCC3)c(F)c2)C(=O)O1 [LINEZOLID]
[16]
  Activity: 3.9 log10CFU

## Cl.NC[C@H]1OB(O)c2c3c(cc(Cl)c21)OCCO3
Mus musculus [17]
  AUC/dose: 2.54 µg·h/mL/mg/kg
Leucine--tRNA ligase
  IC50: 0.046 µM
[1]
  MIC: 0.08 µM
[2]
  IC50: 96.6 µM
Cytoplasmic LeuRS
  selectivity ratio: 1040
[4]
  EC50: 82.8 µM
HepG2
  EC50: 69.5 µM
[18]
  Cmax: 6210 ng/mL
[19]
  Tmax: 1 h
[20]
  AUC(0-t) at 24 h: 37700 ng·h/mL
Mus musculus [21]
  AUC/dose: 1.26 µg·h/mL
[22]
  Vd: 1.5 L/kg
[23]
  bioavailability: 50%
[24]
  clearance: 6.6 mL/min/kg
[25]
  half-life: 2.9 h
[26]
  AUC(0-inf): 76300 ng·h/mL
[15]
  ED99: 70 mg/kg

Source: ChEMBL document CHEMBL4017537, “Discovery of a Potent and Specific M. tuberculosis Leucyl-tRNA Synthetase Inhibitor: (S)-3-(Aminomethyl)-4-chloro-7-(2-hydroxyethoxy)benzo[c][1,2]oxaborol-1(3H)-ol (GSK656)” (J Med Chem, 2017)
